Published values pooled from the literature.
Target: SNF-related serine/threonine-protein kinase (SNRK, Homo sapiens, UniProt Q9NRH2)
One construct used (Q9NRH2 1-765): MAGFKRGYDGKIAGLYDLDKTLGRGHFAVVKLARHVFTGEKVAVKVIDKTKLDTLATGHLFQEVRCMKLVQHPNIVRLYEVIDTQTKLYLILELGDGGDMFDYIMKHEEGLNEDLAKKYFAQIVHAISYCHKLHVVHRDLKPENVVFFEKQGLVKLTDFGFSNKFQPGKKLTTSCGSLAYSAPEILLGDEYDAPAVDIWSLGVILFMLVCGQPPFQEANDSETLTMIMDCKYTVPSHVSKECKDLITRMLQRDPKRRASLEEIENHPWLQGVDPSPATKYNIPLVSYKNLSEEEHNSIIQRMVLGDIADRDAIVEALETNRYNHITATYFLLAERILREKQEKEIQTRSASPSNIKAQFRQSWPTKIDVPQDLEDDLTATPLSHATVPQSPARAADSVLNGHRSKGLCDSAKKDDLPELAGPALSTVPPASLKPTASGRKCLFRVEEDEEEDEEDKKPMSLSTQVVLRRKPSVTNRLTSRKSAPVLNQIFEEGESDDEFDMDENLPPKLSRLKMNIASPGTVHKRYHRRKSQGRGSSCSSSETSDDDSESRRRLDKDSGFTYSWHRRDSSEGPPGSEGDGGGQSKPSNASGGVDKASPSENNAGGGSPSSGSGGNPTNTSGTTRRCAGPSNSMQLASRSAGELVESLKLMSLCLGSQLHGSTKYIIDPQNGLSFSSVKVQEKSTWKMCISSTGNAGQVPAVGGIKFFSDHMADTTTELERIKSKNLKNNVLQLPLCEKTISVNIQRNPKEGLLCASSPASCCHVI

Compound	test	conditions	remaining binding [%]
CN(CCCC(F)(F)F)c1nccc(-c2cnn3ncccc23)n1	binding	1 µM	100
CNC(=O)[C@@H]1CC[C@@H](n2c(-c3ccc4cnccc4c3)nc3ccc(C(=O)NCc4cccc(C(N)=O)c4)cc32)C1	binding, competition with immobilised ligand	1 µM	100
c1cncc(-c2cccc(Nc3nccc(NC4CCCCC4)n3)c2)c1	binding, competition with immobilised ligand	10 µM	69
O=C(NCCCN1CCOCC1)c1ccc(Nc2ncc(Cl)c(-c3ccc(Cl)s3)n2)cc1	binding, competition with immobilised ligand	1 µM	100
Nc1ncc2c(n1)-c1c([nH]c3ccc(C#CC4CC4)cc13)CCCC2	binding, competition with immobilised ligand	1 µM	88
CN(c1nccc(-c2cnn3ncccc23)n1)C1CC1	binding	1 µM	100
CO[C@@H](C)c1c(Nc2ccc([C@H](N(C)C(=O)C3CCS(=O)(=O)CC3)C(F)(F)F)cc2)cnc2cc(Cl)nn12	cell-free assay, competition with immobilised ligand	1 µM	100
C=CC(=O)N1CCC(C(=O)NCC(=O)N2CCN(c3nc(-c4cnc(N)nc4C(F)F)nc(N4CCOCC4)n3)CC2)CC1	binding, competition with immobilised ligand	1 µM	99
F[C@@H]1CCN(c2nccc(-c3cnn4ncccc34)n2)C1	binding	1 µM	100
CS(=O)(=O)NCC[C@H](NC(=O)c1cncc2c1cnn2-c1ccc(F)cc1)c1ccnc(S(C)(=O)=O)c1	cell-free assay, competition with immobilised ligand	1 µM	100
O=C(c1ccc(Nc2nccc(-c3cc4ccccc4s3)n2)cc1)N1CCC(N2CCCC2)CC1	binding, competition with immobilised ligand	1 µM	100
N[C@H]1CCN(c2nccc(-c3cnn4ncccc34)n2)C1	binding	1 µM	100
O=C(Nc1c[nH]nc1C(=O)NC1CCNCC1)c1cc(F)cc(F)c1	binding, competition with immobilised ligand	1 µM	97
Cc1noc([C@H]2C[C@@H](c3ccc(C(F)(F)F)cc3)CN(C(=O)N3CCS(=O)(=O)C3)C2)n1	cell-free assay, competition with immobilised ligand	1 µM	100
COc1cnc(Nc2cccc(S(N)(=O)=O)c2)nc1N1CCN(c2ccccc2)CC1	binding, competition with immobilised ligand	1 µM	88
COc1ccnn2ncc(-c3ccnc(N(C)C)n3)c12	binding	1 µM	93
CN(c1ccnc(CNc2nc(Nc3ccc4c(c3)CC(=O)N4)ncc2C(F)(F)F)n1)S(C)(=O)=O	cell-free assay, competition with immobilised ligand	1 µM	85
O=C(c1ccc(Nc2ncc(Cl)c(-c3cc4ccccc4s3)n2)cc1)N1CCC(N2CCCC2)CC1	binding, competition with immobilised ligand	1 µM	87
COc1ccc2c(c1)O[C@H](c1ccc(OC)c(OC)c1)C[C@@H]2NC(=O)C1(c2ccc3c(c2)OC(F)(F)O3)CC1	cell-free assay, competition with immobilised ligand	1 µM	92
CN(C)c1nccc(-c2cnn3ncccc23)n1	binding	1 µM	100
CC(=O)N1CCC(c2ccc(C(=O)NC3=NCCN3)cc2C(F)(F)F)CC1	cell-free assay, competition with immobilised ligand	1 µM	98
C[C@@H]1CCN(c2nccc(-c3cnn4ncccc34)n2)C1	binding	1 µM	92
